Experimental data of several laboratories.
Lines come from different studies, so protocols differ.
Observed: cell growth or viability

| Structure (SMILES) | cell line | technique | concentration | time | endpoint | result |
| --- | --- | --- | --- | --- | --- | --- |
| COc1ccc(NC(=O)NCc2cn(Cc3ccc(Br)cc3)nn2)cc1 | PC-9 | CCK-8 | 50 µM | 72 h | viability | 143% |
| COc1ccc2/c(=N/c3ccccc3NC(=O)[C@H](C)N)cc(-c3ccc4c(c3)OCCO4)oc2c1 | HCT-116 | CCK-8 | 1 µM | – | inhibition | 16.5% |
| CC(=O)Nc1nc2cc(-c3ccc4ncn(Cc5ccccc5)c(=O)c4c3)ccc2s1 | PC-9 | MTT | – | 72 h | IC50 | > 20 µM |
| O=c1[nH]cc(F)c(=O)[nH]1 | HCT-116 | MTT | 100 µM | 48 h | cell death | 84.6% |
| CCOc1ccc(C(=O)CC(SCc2ccc(Cl)cc2)C(=O)OC)cc1 (stereo not drawn) | HCT-116 | MTT | – | 48 h | EC50 | 70 µM |
| O=C(Nc1ccc(Cl)cc1)Nc1cccc(-c2cn(Cc3cccc(Cl)c3)nn2)c1 | PC-9 | CCK-8 | 50 µM | 72 h | viability | 118% |
| COc1ccc(NC(=O)NCc2cn(Cc3ccc(Cl)cc3)nn2)cc1 | PC-9 | CCK-8 | 50 µM | 72 h | viability | 104% |
| O=C(NCc1cn(Cc2ccc(Br)cc2)nn1)Nc1ccc(Cl)cc1 | PC-9 | CCK-8 | 50 µM | 72 h | viability | 179% |
| C=C(NC(=O)C(=C)NC(=O)c1csc(C2=N[C@@H]3c4csc(n4)[C@H]4NC(=O)c5csc(n5)[C@H]([C@](C)(O)[C@@H](C)O)NC(=O)[C@H]5CSC(=N5)/C(=C/C)NC(=O)[C@H]([C@@H](C)O)NC(=O)c5csc(n5)[C@]3(CC2)NC(=O)[C@H](C)NC(=O)C(=C)NC(=O)[C@H](C)NC(=O)[C@H]([C@@H](C)CC)N[C@@H]2C=Cc3c([C@H](C)O)cc(nc3[C@H]2O)C(=O)O[C@@H]4C)n1)C(N)=O | SK-OV-3 | – | – | – | EC50 | 2.5 µM |
| CNCCC(=O)Nc1ccccc1/N=c1\cc(-c2ccc3nc(N)oc3c2)oc2ccccc12 | HCT-116 | CCK-8 | 1 µM | – | inhibition | 76.8% |
| COc1ccc(NC(=O)Nc2cccc(-c3cn(Cc4ccccc4C)nn3)c2)cc1 | PC-9 | CCK-8 | 50 µM | 72 h | viability | 98.2% |
| COCCC(=O)Nc1ccccc1/N=c1\cc(-c2ccc3nc(N)oc3c2)oc2ccccc12 | HCT-116 | CCK-8 | 1 µM | – | inhibition | 3.71% |
| COc1ccc(NC(=O)Nc2cccc(-c3cn(Cc4ccc(C)cc4)nn3)c2)cc1 | PC-9 | CCK-8 | 20 µM | 72 h | viability | 159% |
| CCCCCCCCCCCCCCCCCCOc1ccccc1CC(=O)OCC[N+](CC)(CC)CC | EKVX | SRB | 10 µM | – | inhibition | 56.6% |
| O=C(Nc1ccc(Cl)cc1)Nc1cccc(-c2cn(Cc3cccc(Br)c3)nn2)c1 | PC-9 | CCK-8 | 20 µM | 72 h | viability | 101% |
| CCC(=O)Nc1nc2cc(-c3ccc4ncn(Cc5ccccc5)c(=O)c4c3)ccc2s1 | PC-9 | MTT | – | 72 h | IC50 | > 20 µM |
| CCCCCCCCCCCCCCCCCCOc1cccc(CC(=O)OCCC[N+](C)(C)C)c1 | EKVX | SRB | 10 µM | – | inhibition | 4.64% |
| O=C(NCc1cn(Cc2ccc(Cl)cc2)nn1)Nc1ccc(Cl)cc1 | PC-9 | CCK-8 | 50 µM | 72 h | viability | 81.7% |
| N#CCCN(C(=O)CCl)c1ccc2c(c1)OCCN2CC(=O)N1CCC(C(=O)Nc2ccc(C(=O)NCCCCCCC(=O)NO)cc2)CC1 | U-87 MG | MTT | – | – | EC50 | > 50 µM |
| CCCCCCCCCCCCCCCCCCOc1ccccc1CC(=O)OCC[N+]1(C)CCCCC1 | EKVX | SRB | 10 µM | – | inhibition | 36.9% |
| Nc1nc2ccc(-c3c/c(=N\c4ccccc4NC(=O)C4CCNC4)c4ccccc4o3)cc2o1 (stereo not drawn) | HCT-116 | CCK-8 | 1 µM | – | inhibition | 62.6% |
| COc1ccc(NC(=O)Nc2ccc(-c3cn(Cc4cccc(Cl)c4)nn3)cc2)cc1 | PC-9 | CCK-8 | 50 µM | 72 h | viability | 90.4% |
| O=C(Nc1ccc(Cl)cc1)Nc1cccc(-c2cn(Cc3ccc(Cl)cc3)nn2)c1 | PC-9 | CCK-8 | 50 µM | 72 h | viability | 110% |

| Structure (SMILES) | cell line | technique | concentration | time | endpoint | result |
| --- | --- | --- | --- | --- | --- | --- |
| CCCCCCCCCCCCCCCCCCOc1cccc(CC(=O)OCC[N+](C)(C)C)c1 | EKVX | SRB | 10 µM | – | inhibition | 1.89% |
| O=C(NCc1ccccc1)Nc1nc2cc(-c3ccc4ncn(Cc5ccccc5)c(=O)c4c3)ccc2s1 | PC-9 | MTT | – | 72 h | IC50 | > 20 µM |
| Cc1nc(Nc2ncc(C(=O)Nc3c(C)cccc3Cl)s2)cc(N2CC[C@H](O)C2)n1 | WSUDLCL2 | ATP luminescence | 10 µM | 72 h | inhibition | 13% |
| CCCCCCCCCCCCCCCCCCOc1cccc(CC(=O)OCC[N+]2(C)CCCCC2)c1 | EKVX | SRB | 10 µM | – | inhibition | 3.05% |
| C[C@H](N)C(=O)Nc1ccccc1/N=c1\cc(-c2ccc3c(c2)OCCO3)oc2c([N+](=O)[O-])cccc12 | HCT-116 | CCK-8 | 1 µM | – | inhibition | 12.7% |
| O=C(NCc1cn(Cc2cccc(Cl)c2)nn1)Nc1ccc(Cl)cc1 | PC-9 | CCK-8 | 50 µM | 72 h | viability | 90% |
| CC(C)NC(=O)Nc1nc2cc(-c3ccc4ncn(Cc5ccccc5)c(=O)c4c3)ccc2s1 | PC-9 | MTT | – | 72 h | IC50 | > 20 µM |
| NCCC(=O)Nc1ccccc1/N=c1\cc(-c2ccc3nc(N)oc3c2)oc2ccc(O)cc12 | HCT-116 | CCK-8 | 1 µM | – | inhibition | 15% |
| O=C(Nc1ccc(Cl)cc1)Nc1ccc(-c2cn(Cc3cccc(Cl)c3)nn2)cc1 | PC-9 | CCK-8 | 20 µM | 72 h | viability | 72.1% |
| Cc1nc(NC(=O)N2CCC[C@H]2C(N)=O)sc1-c1ccnc(C(C)(C)C(F)(F)F)c1 | AGS | ATP luminescence | – | 5 days | EC50 | 3.01 µM |
| NCC(=O)Nc1ccccc1/N=c1\cc(-c2ccc3c(c2)OCO3)oc2c([N+](=O)[O-])cccc12 | HCT-116 | CCK-8 | 1 µM | – | inhibition | 12.2% |
| C[C@H](Nc1ccc2c(c1)OCCn1cc(N3C(=O)OC[C@H]3C(F)F)nc1-2)C(N)=O | AGS | ATP luminescence | – | 5 days | EC50 | 0.158 µM |
| O=C(Nc1ccc(-c2cn(Cc3ccc(Br)cc3)nn2)cc1)Nc1ccccc1Br | PC-9 | CCK-8 | 20 µM | 72 h | viability | 85% |
| COc1ccc(NC(=O)Nc2cccc(-c3cn(Cc4cccc(Cl)c4)nn3)c2)cc1 | PC-9 | CCK-8 | 20 µM | 72 h | viability | 143% |
| O=C(Nc1ccc(F)cc1)Nc1nc2cc(-c3ccc4ncn(Cc5ccccc5)c(=O)c4c3)ccc2s1 | PC-9 | MTT | – | 72 h | IC50 | 7.3 µM |
| COc1ccc(NC(=O)Nc2cccc(-c3cn(Cc4ccc(Br)cc4)nn3)c2)cc1 | PC-9 | CCK-8 | 50 µM | 72 h | viability | 90.3% |
| Nc1ccccc1/N=c1\cc(-c2ccc3c(c2)OCO3)oc2ccccc12 | HCT-116 | CCK-8 | 1 µM | – | inhibition | 1.69% |
| CCCCCCCCCCCCCCCCCCOc1ccc(CC(=O)OCCC[N+](C)(C)C)cc1 | EKVX | SRB | 10 µM | – | inhibition | 3.92% |
| O=C(NCc1cn(Cc2ccc(Br)cc2)nn1)Nc1ccccc1Br | PC-9 | CCK-8 | 50 µM | 72 h | viability | 163% |
| O=C(Nc1cccc(F)c1)Nc1nc2cc(-c3ccc4ncn(CCN5CCOCC5)c(=O)c4c3)ccc2s1 | PC-9 | MTT | – | 72 h | IC50 | > 20 µM |
| CCCCCCCCCCCCCCCCCCOc1cccc(CC(=O)OCC[N+]2(C)CCCC2)c1 | EKVX | SRB | 10 µM | – | inhibition | 1.14% |
| O=C(NN=Cc1ccc(O)cc1)c1nc2ccccc2s1 | HCT-116 | MTT | 100 µM | 48 h | cell death | 50% |
